The nature of series [1]: Intrinsic clearance in human liver microsomes at 1 uM in presence of NADPH measured up to 30 mins by LC-MS/MS analysis. The format is ADME, Microsome. The note with it: read-out: CLH.
Series [2] concerns the target T1, Tyrosine-protein kinase BTK (Homo sapiens, UniProt Q06187). Briefly: Covalent inhibition of N-terminal GST-fused human BTK (2-659(end) amino acids) expressed in baculovirus expression system using FITC-AHA-EEPLYWSFPAKKK-NH2 as substrate incubated for 90 mins by microfluidic off-Chip Mobility Shift Assay.
The target of series [3] is T1, Tyrosine-protein kinase BTK. Briefly: Inhibition of BTK in human PBMC cells assessed as reduction in anti-IgM-stimulated CD69 expression on B cells preincubated for 60 mins followed by goat F(ab')2 anti-human IgM stimulation and measured after overnight incubation by flow cytometry. The format is cell-based.
The nature of series [4]: Stability of the compound in plasma (unknown origin) assessed as compound remaining at 4 hrs. The format is ADME, cell-free. The note with it: read-out: Stability.
Series [5] in a line: Kinetic solubility of the compound. The format is physicochemical. The note with it: read-out: Kinetic_solubility.
Series [6] addresses Voltage-gated inwardly rectifying potassium channel KCNH2 (Homo sapiens, UniProt Q12809). Briefly: Inhibition of human ERG expressed in HEK293 cells at -80 mV holding potential by […]. The format is cell-based.
A short description of series [7]: Apparent permeability across apical to basolateral side in human Caco2 cells at 1 uM incubated for 2 hrs by LC-MS/MS analysis. The note with it: Caco-2. It is filed as ADME, cell-based.
The target of series [8] is Epidermal growth factor receptor (Homo sapiens, UniProt P00533). The series can be described thus: Inhibition of N-terminal GST-tagged human EGFR (696 to end aminoacids) expressed in baculovirus infected Sf21 cells.
A further series is filed under the species Homo sapiens. Briefly: Selectivity ratio, ratio of IC50 for EGFR (unknown origin) to IC50 for full length human BTK ([…]).
In another series the target is hERG (KCNH2) (Homo sapiens, UniProt Q12809). Briefly: Inhibition of human ERG expressed in HEK293 cells at 10 uM at -80 mV holding potential by […] relative to control. The format is cell-based. Particulars: HEK293 cells expressing human ERG.
Series [9] relates to Mus musculus. The series can be described thus: Inhibition of B cell activation in C57BL/6 mouse at 1 mg/kg, po after 1 hr relative to control. It is filed as functional. The note with it: Mus musculus, C57BL/6, po, 1 h. Summed up: (§1)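 Normal C57BL/6 mice received a single oral dose of 1 mg/kg and were tested in an in vivo B cell stimulation assay. Inhibition of B cell activation was read at 1 h and 24 h after dosing.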

Series [10] is described as follows: Cmax in C57BL/6 mouse at 1 mg/kg, po. The format is ADME, organism-based. More on the design: dose 1 mg/kg, route oral. Particulars: in vivo.
Series [11] concerns Mus musculus. Briefly: Inhibition of B cell activation in C57BL/6 mouse at 1 mg/kg, po after 0.25 hr relative to control. The format is functional. Particulars: Mus musculus, C57BL/6, po, 0.25 h.
Series [12] concerns Mus musculus. The series can be described thus: Inhibition of B cell activation in C57BL/6 mouse at 1 mg/kg, po after 24 hr relative to control. The format is functional. Particulars: Mus musculus, C57BL/6, po, 24 h. Summed up: as §1
Series [13] has as its system Rattus norvegicus. Briefly: Antiarthritic activity in Lewis rat model of collagen-induced arthritis assessed as reduction in ankle swelling at 0.1 mg/kg, po administered via gavage once daily starting from day 6 to day 16 and measured from day 11 to day 17 by caliper method.
The test system of series [14] is Rattus norvegicus. Briefly: Antiarthritic activity in Lewis rat model of collagen-induced arthritis assessed as reduction in ankle histopathological scores at 0.1 mg/kg, po administered via gavage once daily starting from day 6 to day 16 relative to control. More on the design: scale not given: the % may be the effect or the level left.
The nature of series [15]: Efflux ratio in human Caco2 cells. The format is ADME, cell-based. Particulars: Caco-2.
In series [16] the target is Tyrosine-protein kinase BTK (Homo sapiens, UniProt Q06187, C481S). Briefly: Inhibition of BTK Cys481S mutant (unknown origin).

The source of these data is ChEMBL document CHEMBL4373703 (J Med Chem, 2019).

Each structure is given as a SMILES string. pIC50, pKi: −log10 of the molar value. Converted amounts (≈) assume the structure as drawn. The source made the active and inactive calls. The calls are words filed in the database; no cut-off is given here.

Voltage-gated inwardly rectifying potassium channel KCNH2, sequence (Q12809 whole entry): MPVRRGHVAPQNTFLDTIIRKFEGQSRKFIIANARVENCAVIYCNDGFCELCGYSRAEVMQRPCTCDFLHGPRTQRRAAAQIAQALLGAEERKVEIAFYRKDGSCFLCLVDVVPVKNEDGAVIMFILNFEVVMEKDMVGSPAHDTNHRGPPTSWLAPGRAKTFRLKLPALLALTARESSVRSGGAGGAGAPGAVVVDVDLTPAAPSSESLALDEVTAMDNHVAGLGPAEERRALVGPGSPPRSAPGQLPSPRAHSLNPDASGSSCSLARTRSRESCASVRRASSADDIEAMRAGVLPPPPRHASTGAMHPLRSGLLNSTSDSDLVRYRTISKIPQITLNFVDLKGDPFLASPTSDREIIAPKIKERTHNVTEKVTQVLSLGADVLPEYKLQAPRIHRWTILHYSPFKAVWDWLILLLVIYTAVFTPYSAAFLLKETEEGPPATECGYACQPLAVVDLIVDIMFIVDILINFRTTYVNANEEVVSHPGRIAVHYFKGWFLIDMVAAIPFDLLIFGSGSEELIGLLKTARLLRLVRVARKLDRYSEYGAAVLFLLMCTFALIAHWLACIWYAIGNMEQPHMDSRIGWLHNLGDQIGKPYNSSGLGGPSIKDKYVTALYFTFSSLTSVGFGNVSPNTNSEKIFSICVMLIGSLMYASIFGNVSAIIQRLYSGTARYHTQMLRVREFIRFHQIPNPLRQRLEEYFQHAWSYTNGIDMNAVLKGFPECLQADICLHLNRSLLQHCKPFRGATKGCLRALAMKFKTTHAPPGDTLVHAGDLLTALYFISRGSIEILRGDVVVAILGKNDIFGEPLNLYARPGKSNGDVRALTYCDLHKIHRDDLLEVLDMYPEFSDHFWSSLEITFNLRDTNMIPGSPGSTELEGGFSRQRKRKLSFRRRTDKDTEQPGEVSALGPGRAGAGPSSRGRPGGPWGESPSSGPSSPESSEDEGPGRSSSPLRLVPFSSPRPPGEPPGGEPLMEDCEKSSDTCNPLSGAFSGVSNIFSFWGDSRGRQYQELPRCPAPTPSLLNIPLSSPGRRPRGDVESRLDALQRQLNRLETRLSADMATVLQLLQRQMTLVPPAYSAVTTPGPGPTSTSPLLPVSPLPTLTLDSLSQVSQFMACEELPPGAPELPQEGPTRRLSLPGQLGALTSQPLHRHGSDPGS
hERG (KCNH2), sequence (Q12809 whole entry): as above
Epidermal growth factor receptor, sequence (P00533 whole entry): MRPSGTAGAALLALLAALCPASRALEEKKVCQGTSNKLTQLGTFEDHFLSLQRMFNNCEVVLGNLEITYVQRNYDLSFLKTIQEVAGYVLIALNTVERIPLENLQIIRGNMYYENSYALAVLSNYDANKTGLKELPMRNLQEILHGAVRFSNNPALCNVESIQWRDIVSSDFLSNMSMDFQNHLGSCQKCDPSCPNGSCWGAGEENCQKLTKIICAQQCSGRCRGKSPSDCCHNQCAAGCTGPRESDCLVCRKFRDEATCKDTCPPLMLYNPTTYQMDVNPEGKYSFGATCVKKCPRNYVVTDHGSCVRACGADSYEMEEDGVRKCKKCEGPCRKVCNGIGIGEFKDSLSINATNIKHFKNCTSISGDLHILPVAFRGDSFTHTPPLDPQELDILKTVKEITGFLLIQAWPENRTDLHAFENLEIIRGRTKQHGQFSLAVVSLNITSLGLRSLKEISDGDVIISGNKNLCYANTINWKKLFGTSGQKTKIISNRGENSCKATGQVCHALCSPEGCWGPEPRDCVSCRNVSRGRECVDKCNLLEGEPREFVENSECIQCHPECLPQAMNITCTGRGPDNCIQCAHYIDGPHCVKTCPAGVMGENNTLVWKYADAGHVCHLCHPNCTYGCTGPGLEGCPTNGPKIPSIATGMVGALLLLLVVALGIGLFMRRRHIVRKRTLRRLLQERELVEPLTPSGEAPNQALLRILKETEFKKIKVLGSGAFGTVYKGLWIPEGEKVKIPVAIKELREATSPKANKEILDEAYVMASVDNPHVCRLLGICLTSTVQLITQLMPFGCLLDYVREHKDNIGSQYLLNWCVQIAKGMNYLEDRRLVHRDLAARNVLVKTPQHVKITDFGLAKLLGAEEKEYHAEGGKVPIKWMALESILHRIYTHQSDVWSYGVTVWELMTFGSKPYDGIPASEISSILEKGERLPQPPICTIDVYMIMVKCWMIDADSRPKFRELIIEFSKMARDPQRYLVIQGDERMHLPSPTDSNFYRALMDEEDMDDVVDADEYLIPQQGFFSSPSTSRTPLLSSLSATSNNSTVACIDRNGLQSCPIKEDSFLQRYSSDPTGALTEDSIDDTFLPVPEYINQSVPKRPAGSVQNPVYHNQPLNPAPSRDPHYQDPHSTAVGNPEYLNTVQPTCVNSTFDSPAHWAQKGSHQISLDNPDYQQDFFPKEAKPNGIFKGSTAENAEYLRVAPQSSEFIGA
T1 sequence (Q06187 whole entry, the tested form may be a part): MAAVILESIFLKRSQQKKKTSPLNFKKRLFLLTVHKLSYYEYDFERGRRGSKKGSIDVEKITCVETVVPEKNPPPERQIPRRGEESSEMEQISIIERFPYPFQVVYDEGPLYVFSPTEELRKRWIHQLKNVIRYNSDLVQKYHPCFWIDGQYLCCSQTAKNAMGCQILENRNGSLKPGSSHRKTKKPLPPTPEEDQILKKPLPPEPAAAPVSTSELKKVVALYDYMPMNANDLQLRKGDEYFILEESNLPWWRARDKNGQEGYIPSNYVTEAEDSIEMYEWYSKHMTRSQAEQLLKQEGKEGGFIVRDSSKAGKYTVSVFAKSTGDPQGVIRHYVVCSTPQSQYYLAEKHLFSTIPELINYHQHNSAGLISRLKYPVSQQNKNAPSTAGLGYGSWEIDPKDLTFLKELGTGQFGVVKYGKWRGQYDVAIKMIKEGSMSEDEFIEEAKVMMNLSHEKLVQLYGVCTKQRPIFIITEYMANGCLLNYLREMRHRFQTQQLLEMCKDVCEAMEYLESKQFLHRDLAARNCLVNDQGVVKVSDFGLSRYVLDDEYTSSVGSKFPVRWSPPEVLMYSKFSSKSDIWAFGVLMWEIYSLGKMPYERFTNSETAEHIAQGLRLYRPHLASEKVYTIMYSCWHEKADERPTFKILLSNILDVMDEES
Tyrosine-protein kinase BTK (Homo sapiens, UniProt Q06187, C481S), sequence (Q06187 2-659 C481S limits assumed): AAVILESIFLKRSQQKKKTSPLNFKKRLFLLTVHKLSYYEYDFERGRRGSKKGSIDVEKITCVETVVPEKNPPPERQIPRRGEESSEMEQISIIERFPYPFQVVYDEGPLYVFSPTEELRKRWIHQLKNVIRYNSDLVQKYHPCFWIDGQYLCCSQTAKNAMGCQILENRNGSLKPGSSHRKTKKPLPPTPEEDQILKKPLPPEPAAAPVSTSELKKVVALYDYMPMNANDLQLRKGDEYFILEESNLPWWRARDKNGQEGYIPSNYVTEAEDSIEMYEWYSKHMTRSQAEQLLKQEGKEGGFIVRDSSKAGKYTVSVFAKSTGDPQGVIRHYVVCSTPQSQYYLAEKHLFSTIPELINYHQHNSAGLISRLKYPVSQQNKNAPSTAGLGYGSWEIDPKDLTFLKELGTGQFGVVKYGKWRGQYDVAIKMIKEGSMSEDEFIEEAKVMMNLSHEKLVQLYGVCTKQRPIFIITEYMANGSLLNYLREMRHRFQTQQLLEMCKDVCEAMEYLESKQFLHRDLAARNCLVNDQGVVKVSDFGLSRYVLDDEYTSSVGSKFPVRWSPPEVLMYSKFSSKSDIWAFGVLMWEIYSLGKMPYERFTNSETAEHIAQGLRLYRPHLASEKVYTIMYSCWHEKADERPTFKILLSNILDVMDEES

With `C=CC(=O)N1CCC(CNc2ncnc(N)c2-c2ccc(Oc3ccc(C)cc3)cc2)CC1`, the microsomal CLint at 1 µM in series [1] amounted to 145 µL/min/mg. In series [2], the pIC50 is 7.74.
The like results for `C=CC(=O)N1CCC(CNc2ncnc(N)c2-c2ccc(Oc3ccc(F)cc3)cc2)CC1` were, in that order, 143 µL/min/mg and 6.82.
For the molecule `Nc1ncnc(NCC2CCN(C(=O)C3=CCC3)CC2)c1-c1ccc(Oc2ccccc2)cc1`, the pIC50 in series [3] and in series [2] was 6.54 in each case.
As for `C#CC(=O)N1CCC(CNc2ncnc(N)c2-c2ccc(Oc3ccccc3)cc2)CC1`, the remaining at 4 h in [4] amounted to 34%. Also, the pIC50 in series [2] is 9.70.
Turning to `C=CC(=O)Nc1cccc(Oc2ccncc2-c2ccc(Oc3ccccc3)cc2)c1`, the pIC50 in series [2] was 7.36.
On the same count and under the same terms, under `C=CC(=O)N1CCC(CNc2ncnc(N)c2-c2ccc(C(=O)Nc3ccccc3)cc2)CC1` stands 5.92.
Take `C=CC(=O)N1CC2(CC(Nc3ncnc(N)c3-c3ccc(Oc4ccccc4)cc3)C2)C1`: the microsomal CLint at 1 µM in [1] came out at 777 µL/min/mg. Moreover, the solubility kinetic in [5] amounted to 153 µM (≈ 65.4 µg/mL). The molecule also gave a pKi in [6] of 6.11. Also, the Papp A→B at 2 h, 1 µM in [7] turned out to be 9.3 ×10⁻⁶ cm/s.
For `C=CC(=O)Nc1cccc(Oc2ccnc(N)c2-c2ccc(Oc3ccccc3)cc2)c1`, the pIC50 in series [8] is 6.85; in series [2] it was 8.30. The Ratio IC50 in the series filed under Homo sapiens was 25 to 30. This molecule also displayed an inhibition at 10 µM at hERG (KCNH2) of 81%.
`C=CC(=O)N1CCC(CNc2ncnc(N)c2-c2cc(F)c(Oc3ccccc3)cc2F)CC1`: the microsomal CLint at 1 µM in [1] turned out to be 143 µL/min/mg. Further, the pIC50 in [2] was 6.80.
Consider `C=CC(=O)N1CCCC(Nc2ncnc(N)c2-c2ccc(Oc3ccccc3)cc2)C1` (single isomer, unassigned), for which, in [8], the negative logarithm of the IC50 (pIC50) was 6.26. Further, the microsomal CLint at 1 µM in [1] amounted to 598 µL/min/mg. At hERG (KCNH2), at 10 µM the inhibition was 43%.
Molecule `C=CC(=O)Nc1cccc(Oc2ncncc2-c2ccc(Oc3ccccc3)cc2)c1` had an inhibition at 10 µM on hERG (KCNH2) of 46%.
For the molecule `C=CC(=O)N1CCC(O)(CNc2ncnc(N)c2-c2ccc(Oc3ccccc3)cc2)CC1`, the inhibition in vivo at 1 mg/kg with Mus musculus [9] was 42%; in the series with Mus musculus [11], 37%; in the series with Mus musculus [12], 15%. Further, in series [1], the microsomal CLint at 1 µM turned out to be 68 µL/min/mg. For the same molecule, the solubility kinetic in [5] came out at 169 µM (≈ 75.3 µg/mL). For the same molecule, the concentration in series [10] peaked (Cmax) at 257 nM. For the same molecule, the Papp A→B at 2 h, 1 µM in series [7] was found to be 9 ×10⁻⁶ cm/s. The molecule further came in with an inhibition at 10 µM at hERG (KCNH2) of 45%.
`C=CC(=O)NC1CCCN(c2ncnc(N)c2-c2ccc(Oc3ccccc3)cc2)C1` (stereo not drawn): the pIC50 in series [2] is 5.82.
`CN(Cc1cnc2nc(N)nc(N)c2n1)c1ccc(C(=O)N[C@@H](CCC(=O)O)C(=O)O)cc1` [METHOTREXATE]: the result with Rattus norvegicus [13] was Active. In the series with Rattus norvegicus [14], the Activity came to 60%.
Turning to `C=CC(=O)N[C@@H]1CCC[C@H](Nc2ncnc(N)c2-c2ccc(Oc3ccccc3)cc2)C1` (relative stereo), the microsomal CLint at 1 µM in series [1] worked out at 27 µL/min/mg. For the same molecule, the solubility kinetic in series [5] amounted to 134 µM (≈ 57.6 µg/mL). The pKi in [6] is 5.74. In series [7], the Papp A→B at 2 h, 1 µM came to 11.9 ×10⁻⁶ cm/s.
In the case of `C=CC(=O)N[C@H]1CC[C@@H](Nc2ncnc(N)c2-c2ccc(Oc3ccccc3)cc2)CC1`, the microsomal CLint at 1 µM in series [1] came to 41 µL/min/mg. Further, the solubility kinetic in series [5] was 154 µM (≈ 66.1 µg/mL). Further, the Papp A→B at 2 h, 1 µM in series [7] came out at 10 ×10⁻⁶ cm/s.
As to `C=CC(=O)NC12CCC(Nc3ncnc(N)c3-c3ccc(Oc4ccccc4)cc3)(C1)C2`, in [15], the efflux ratio is 1.4. For the same molecule, the values for the pIC50 in series [3] and in series [2] were 7.15 and 8.00, respectively. The microsomal CLint at 1 µM in series [1] stood at 36 µL/min/mg. In addition, the solubility kinetic in [5] is 110 µM (≈ 47 µg/mL). Besides, the pKi in series [6] is 5.89. For the same molecule, the Papp A→B at 2 h, 1 µM in [7] worked out at 21.7 ×10⁻⁶ cm/s.
As to `C=CC(=O)N1CCC(CNc2ncnc(N)c2-c2ccc(Oc3cccc(F)c3)cc2)CC1`, in [1], the microsomal CLint at 1 µM was 199 µL/min/mg.
In the case of `C=CS(=O)(=O)N1CCC(CNc2ncnc(N)c2-c2ccc(Oc3ccccc3)cc2)CC1`, in series [4], the remaining at 4 h amounted to 16%.
On the same count and under the same terms, under `Nc1ncnc(NCC2CCN(C(=O)CCl)CC2)c1-c1ccc(Oc2ccccc2)cc1` stands 49%.
Molecule `CC(=O)N1CCC(CNc2ncnc(N)c2-c2ccc(Oc3ccccc3)cc2)CC1` had a pIC50 in series [16] of 5.06 to 5.07.
Consider `C=CC(=O)N1CCC(Nc2ncnc(N)c2-c2ccc(Oc3ccccc3)cc2)C1` (single isomer, unassigned), for which the microsomal CLint at 1 µM in series [1] was determined as 77 µL/min/mg. Further, the solubility kinetic in series [5] was found to be 160 µM (≈ 64.2 µg/mL). The Papp A→B at 2 h, 1 µM in series [7] came to 25.2 ×10⁻⁶ cm/s. The inhibition at 10 µM against hERG (KCNH2) was 40%.
For `C=CC(=O)N1CCC(Nc2ncnc(N)c2-c2ccc(Oc3ccccc3)cc2)CC1`, the pIC50 in [2] was 5.82.
The same measure, in the same setting: under `C=CC(=O)N1CCC(CNc2ncnc(N)c2-c2ccc(Oc3ccccc3)cc2C(F)(F)F)CC1` stands less than 4.00.
In the case of `C=CC(=O)N1CCC(CNc2ncnc(N)c2-c2ccc(Oc3ccncc3)cc2)CC1`, in series [1], the microsomal CLint at 1 µM was 688 µL/min/mg. The pIC50 in series [2] was 6.14.
As to `C=CC(=O)Nc1cccc(-c2c(N)ncnc2Nc2ccc(Oc3ccccc3)cc2)c1`, the pIC50 in series [8] is 9.00; in series [2], 8.10.
Regarding `C=CC(=O)N[C@@H]1CC[C@H](Nc2ncnc(N)c2-c2ccc(Oc3ccccc3)cc2)C1` (relative stereo), the microsomal CLint at 1 µM in series [1] is 202 µL/min/mg. Besides, in [5], the solubility kinetic was 158 µM (≈ 65.6 µg/mL). In addition, the Papp A→B at 2 h, 1 µM in series [7] was found to be 23.6 ×10⁻⁶ cm/s.
Consider `C=CC(=O)Nc1cccc(Nc2ncnc(N)c2-c2ccc(Oc3ccccc3)cc2)c1`, for which, in [15], the efflux ratio stood at 1.6. Moreover, the values for the pIC50 in series [8], in series [3] and in series [2] were 8.40, 7.72 and 8.40, respectively. In addition, in series [1], the microsomal CLint at 1 µM is 43 µL/min/mg. For the same molecule, the solubility kinetic in series [5] is 16 µM (≈ 6.78 µg/mL). This molecule showed a pKi in series [6] of 6.28. The Papp A→B at 2 h, 1 µM in series [7] stood at 4.2 ×10⁻⁶ cm/s.
Turning to `C=CC(=O)Nc1cccc(Oc2ncnc(N)c2-c2ccc(Oc3ccccc3)cc2)c1`, the efflux ratio in [15] amounted to 4.3. Also, the results for the pIC50 in [8], in series [3] and in series [2] were 7.11, 8.00 and 8.52 to 8.54, respectively. In addition, in series [1], the microsomal CLint at 1 µM is 277 µL/min/mg. Also, the solubility kinetic in series [5] is less than 2.4 µM. The Ratio IC50 in the series filed under Homo sapiens lay in the range of 25 to 30. Besides, the Papp A→B at 2 h, 1 µM in [7] worked out at 1.6 ×10⁻⁶ cm/s. The molecule further yielded an inhibition at 10 µM on hERG (KCNH2) of 3%.
